Measured values of several laboratories.
Observed: metabolic stability

Cc1ccc(F)c2cc(C(=O)N[C@@H]3CCC[C@H](N4CC[C@H](N(C)S(C)(=O)=O)C4)C3)[nH]c12 — scaled CLint (mouse; hepatocytes; 0.5 µM; 1 h): 721 mL/min/kg
C[C@H]1COCCN1c1nc(NCc2cccnc2C(F)(F)F)c2cccnc2n1 — hepatocyte CLint (mouse; hepatocytes): 8.9 µL/min/10⁶ cells
Cc1cc(C)nc(Nc2ncc(C(=O)NCCc3c(C)[nH]c4ccccc34)cn2)c1 — microsomal CLint (mouse; liver microsomes; 1 µM): 148 µL/min/mg
NC(=O)[C@@H]1CC(F)(F)CN1C(=O)c1ccc(N2CC(F)(F)C2)c(OCC2CC2)n1 — hepatocyte CLint (mouse; hepatocytes): 59 µL/min/10⁶ cells
Cc1ncc2n1-c1ccc(Cl)cc1C(c1ccccc1F)=NC2 — microsomal CLint (male CD-1 mouse; liver microsomes; 1 µM): > 250 µL/min/mg
Cc1nc([C@@](C)(CC2CC2)NC(=O)c2cc(OCC(F)(F)F)c(C3CC3)cn2)no1 — hepatocyte CLint (mouse; hepatocytes): 27 µL/min/10⁶ cells
Cc1nc2c(=O)n(C)c(=O)nc-2n(C)n1 — microsomal CLint (mouse; liver microsomes): < 7.4 µL/min/mg
Cc1cc(Cl)c(Cl)cc1NC(=O)c1ccc(N2CCNCC2)c(C#N)c1 — scaled CLint (CD-1 mouse; liver microsomes; 1 µM; 1 h; pH 7.4): 29 mL/min/kg
